Measured values: ChEMBL document CHEMBL1146459, “Production of biologically active taxoids by a callus culture of Taxus cuspidata” (2004)

Key:
Format in all cases: functional, A2780 ADR
[1] = Reversal of multidrug resistance in human 2780AD cells assessed as [3H]vincristine accumulation at 0.1 ug/mL after 2 hrs relative to control
Summary of the method: (§1)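 Multidrug-resistant human ovarian cancer 2780AD cells were exposed to taxoids at 0.1, 1 or 10 µg/mL. Radiolabelled vincristine accumulated in the cells was measured as dpm/well, using means of triplicate determinations. Results are expressed as % of vincristine accumulated relative to the control experiment. They were also scored on a seven-level index according to the range of relative accumulation.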

[2] = Reversal of multidrug resistance in human 2780AD cells assessed as [3H]vincristine accumulation at 1 ug/mL after 2 hrs relative to verapamil
[3] = Reversal of multidrug resistance in human 2780AD cells assessed as [3H]vincristine accumulation at 10 ug/mL after 2 hrs relative to control; summary of the method: as §1
[4] = Reversal of multidrug resistance in human 2780AD cells assessed as [3H]vincristine accumulation at 10 ug/mL after 2 hrs relative to verapamil
[5] = Reversal of multidrug resistance in human 2780AD cells assessed as [3H]vincristine accumulation at 0.1 ug/mL after 2 hrs relative to verapamil
[6] = Reversal of multidrug resistance in human 2780AD cells assessed as [3H]vincristine accumulation at 1 ug/mL after 2 hrs relative to control; summary of the method: as §1

Row | Structure (SMILES) | Activity [1] | Activity [2] | Activity [3] | Activity [4] | Activity [5] | Activity [6]
1 | C=C1[C@@H](OC(C)=O)CC[C@@]2(C)C[C@H](OC(C)=O)C3=C(C)C[C@H](OC(=O)C(C)C)[C@@H]([C@@H](OC(C)=O)[C@H]12)C3(C)C | 96% | 95% | 522% | 98% | 82% | 195%
2 | C=C1[C@@H](OC(C)=O)CC[C@@]2(C)C[C@H](OC(C)=O)C3=C(C)C[C@H](OC(=O)CC)[C@@H]([C@@H](OC(C)=O)[C@H]12)C3(C)C | 119% | 134% | 770% | 145% | 102% | 295%
3 | C=C1[C@@H](OC(C)=O)CC[C@@]2(C)C[C@H](OC(C)=O)C3=C(C)C[C@H](OC(C)=O)[C@@H]([C@@H](OC(C)=O)[C@H]12)C3(C)C [TAXUYUNNANINE C] | 105% | 97% | 244% | 78% | 91% | 155%
4 | COc1ccc(CCN(C)CCCC(C#N)(c2ccc(OC)c(OC)c2)C(C)C)cc1OC (configuration not stated) [VERAPAMIL] | 117% | – | 531% | – | – | 207%
5 | C=C1[C@@H](OC(C)=O)CC[C@@]2(C)C[C@H](OC(C)=O)C3=C(C)C[C@H](OC(=O)C(C)C(C)O)[C@@H]([C@@H](OC(C)=O)[C@H]12)C3(C)C (some centres not stated) [YUNNANXANE] | 112% | 94% | 234% | 75% | 97% | 150%
